We go through 14 compounds from ChEMBL document CHEMBL1155876 (J Med Chem, 2008).

The structures appear in SMILES notation. A value given as a limit tells only on which side of the number the result lay.

Series [1] can be described thus: Cmax in CD1 mouse at 30 mg/kg, po. Format: ADME, organism-based. More on the design: dose 30 mg/kg, route oral. The note with it: in vivo.
A short description of series [2]: AUClast in CD1 mouse at 30 mg/kg, po. More on the design: time 0 - last, dose 30 mg/kg, route oral. The note with it: plasma. Format: ADME, organism-based.
Series [3] has as its target T1, Aurora kinase B (Homo sapiens, UniProt Q96GD4). Briefly: Inhibition of Aurora B.
In series [4] the target is T2, Aurora kinase A (Homo sapiens, UniProt O14965).
T2 sequence (O14965 whole entry): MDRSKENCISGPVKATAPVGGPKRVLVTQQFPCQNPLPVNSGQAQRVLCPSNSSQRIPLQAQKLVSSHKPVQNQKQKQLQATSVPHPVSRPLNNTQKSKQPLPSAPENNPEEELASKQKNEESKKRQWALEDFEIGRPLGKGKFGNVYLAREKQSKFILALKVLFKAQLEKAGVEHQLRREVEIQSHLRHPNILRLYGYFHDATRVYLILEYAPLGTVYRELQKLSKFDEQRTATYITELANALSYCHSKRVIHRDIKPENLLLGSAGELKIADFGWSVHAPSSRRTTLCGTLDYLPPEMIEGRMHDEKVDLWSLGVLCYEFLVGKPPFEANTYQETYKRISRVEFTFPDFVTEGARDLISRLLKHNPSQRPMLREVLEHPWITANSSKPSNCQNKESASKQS
Nature of the series: Inhibition of Aurora A.

The next series relates to HT-29. Nature of the series: Antiproliferative activity against human HT29 cells. Format: functional, cell-based. In outline: (§1)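 HCT116, HT29 or MCF7 cells were seeded on day 0 in 1:1 Ham's F12/DMEM-high glucose with 10% FBS and 2 mM L-glutamine, then kept overnight at 37 °C in 5% CO2. On day 1, inhibitor in DMSO, diluted 20-fold in serum- and glutamine-free medium, was added. Viability was read on day 4 as total ATP by CellTiter-Glo luminescence.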

Another series relates to MCF7. Nature of the series: Antiproliferative activity against human MCF7 cells. Format: functional, cell-based. In short, it runs like this:
as §1

Series [5] deals with Mus musculus. Briefly: Oral bioavailability in CD1 mouse 5 mg/kg. Format: ADME, organism-based. The note with it: in vivo. In outline:
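Female CD-1 mice, three per time point. Oral dose 5 mg/kg as a solution in 80% polyethylene glycol; iv reference dose 1 mg/kg as a solution in 5% DMSO, 5% Cremophor. PK parameters calculated from mean serum levels (N = 3).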

For series [6], the target named is T2, Aurora kinase A. Nature of the series: Inhibition of Aurora A in human HCT cells assessed as loss of autophosphorylation of Aurora A. Type of series: cell-based.
Series [7] can be described thus: Clearance in Beagle dog 1 mg/kg, iv. The note with it: in vivo. Format: ADME, organism-based, Canis lupus familiaris. Also noted: dose 1 mg/kg, route intravenous. In outline:
(§2)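 A single 1 mg/kg iv dose was given. Vehicles: CD-1 mice (female, 3 per time point), 5% DMSO/5% Cremophor; SD rats (male, 3 per route), 80% PEG; beagles (male, 3 per route), 60% PEG. PK parameters were calculated from averaged serum levels (N = 3).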

For series [8], the target named is T1, Aurora kinase B. Nature of the series: Inhibition of Aurora B assessed as loss of phospho histone H3 in human […] cells. Type of series: cell-based.
The nature of series [9]: Oral bioavailability in Beagle dog 5 mg/kg. Type of series: ADME, organism-based, Canis lupus familiaris. The note with it: in vivo. In outline: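 Three male beagles per route. Oral dose 5 mg/kg given as a solution in 80% PEG; iv comparator 1 mg/kg delivered in 60% PEG. Mean serum concentrations (N = 3) used to derive PK parameters.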
In series [10] the target is Cyclin-dependent kinase 2 (Homo sapiens, UniProt P24941). Briefly: Inhibition of CDK2/CyclinA.
For series [11], the target named is Glycogen synthase kinase-3 beta (Homo sapiens, UniProt P49841). Briefly: Inhibition of GSK3-beta.
Glycogen synthase kinase-3 beta, sequence (P49841 whole entry): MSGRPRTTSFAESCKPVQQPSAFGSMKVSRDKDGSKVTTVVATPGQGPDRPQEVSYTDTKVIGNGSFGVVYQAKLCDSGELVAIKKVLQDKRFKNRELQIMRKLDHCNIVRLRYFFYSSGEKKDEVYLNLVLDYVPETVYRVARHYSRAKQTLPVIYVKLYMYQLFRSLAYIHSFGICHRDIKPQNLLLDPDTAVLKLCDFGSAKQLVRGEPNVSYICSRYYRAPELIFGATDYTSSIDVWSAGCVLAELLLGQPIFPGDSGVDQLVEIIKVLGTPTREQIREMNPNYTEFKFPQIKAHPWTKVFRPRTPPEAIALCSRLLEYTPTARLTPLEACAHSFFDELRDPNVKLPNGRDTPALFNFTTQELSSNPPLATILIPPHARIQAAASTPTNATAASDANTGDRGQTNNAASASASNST
The target of series [12] is Vascular endothelial growth factor receptor 2 (Homo sapiens, UniProt P35968). Nature of the series: Inhibition of KDR.
Vascular endothelial growth factor receptor 2, sequence (P35968 whole entry): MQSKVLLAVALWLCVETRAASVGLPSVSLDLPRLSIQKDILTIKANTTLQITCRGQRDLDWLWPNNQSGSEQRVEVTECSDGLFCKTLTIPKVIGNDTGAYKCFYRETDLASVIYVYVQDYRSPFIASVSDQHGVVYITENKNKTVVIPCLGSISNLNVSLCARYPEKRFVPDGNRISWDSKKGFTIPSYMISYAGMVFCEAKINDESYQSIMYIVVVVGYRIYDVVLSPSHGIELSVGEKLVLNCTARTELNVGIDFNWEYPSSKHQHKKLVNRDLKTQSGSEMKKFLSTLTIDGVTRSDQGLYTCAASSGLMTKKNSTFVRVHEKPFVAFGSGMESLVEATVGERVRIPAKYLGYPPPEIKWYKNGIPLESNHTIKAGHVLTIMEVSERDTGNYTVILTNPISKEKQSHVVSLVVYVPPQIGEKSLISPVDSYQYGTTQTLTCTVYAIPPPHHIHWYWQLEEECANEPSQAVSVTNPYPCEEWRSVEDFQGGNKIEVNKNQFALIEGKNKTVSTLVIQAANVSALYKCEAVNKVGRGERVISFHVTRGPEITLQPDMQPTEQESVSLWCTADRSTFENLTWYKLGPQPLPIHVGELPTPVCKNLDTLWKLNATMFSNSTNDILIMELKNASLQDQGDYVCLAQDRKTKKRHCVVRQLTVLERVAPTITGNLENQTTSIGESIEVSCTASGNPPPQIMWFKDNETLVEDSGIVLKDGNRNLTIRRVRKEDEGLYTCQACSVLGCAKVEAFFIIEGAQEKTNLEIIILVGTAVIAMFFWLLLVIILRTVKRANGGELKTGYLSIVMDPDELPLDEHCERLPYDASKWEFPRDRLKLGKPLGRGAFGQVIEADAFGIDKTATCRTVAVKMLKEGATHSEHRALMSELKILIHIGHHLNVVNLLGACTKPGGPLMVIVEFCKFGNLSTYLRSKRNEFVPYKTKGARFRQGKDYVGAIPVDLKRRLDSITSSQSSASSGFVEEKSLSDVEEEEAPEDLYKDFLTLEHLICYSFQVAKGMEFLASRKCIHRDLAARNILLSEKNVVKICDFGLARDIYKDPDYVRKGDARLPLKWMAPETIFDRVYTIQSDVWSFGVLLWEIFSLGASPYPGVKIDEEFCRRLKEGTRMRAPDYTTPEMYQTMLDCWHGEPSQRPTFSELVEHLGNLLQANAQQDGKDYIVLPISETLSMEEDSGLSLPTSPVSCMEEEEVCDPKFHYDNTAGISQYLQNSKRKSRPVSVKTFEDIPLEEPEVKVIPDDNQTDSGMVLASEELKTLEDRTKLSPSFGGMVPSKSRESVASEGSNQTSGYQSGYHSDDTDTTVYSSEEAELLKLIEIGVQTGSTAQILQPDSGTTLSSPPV
The nature of series [13]: Clearance in Sprague-Dawley rat 1 mg/kg, iv. Format: ADME, organism-based. Also noted: dose 1 mg/kg, route intravenous. The settings on record: in vivo. In outline: as §2
A short description of series [14]: Clearance in CD1 mouse 1 mg/kg, iv. More on the design: dose 1 mg/kg, route intravenous. The note with it: in vivo. Format: ADME, organism-based. In short, it runs like this: as §2
Series [15] deals with Receptor-type tyrosine-protein kinase FLT3 (Homo sapiens, UniProt P36888). Nature of the series: Inhibition of Flt3.
Receptor-type tyrosine-protein kinase FLT3, sequence (P36888 whole entry): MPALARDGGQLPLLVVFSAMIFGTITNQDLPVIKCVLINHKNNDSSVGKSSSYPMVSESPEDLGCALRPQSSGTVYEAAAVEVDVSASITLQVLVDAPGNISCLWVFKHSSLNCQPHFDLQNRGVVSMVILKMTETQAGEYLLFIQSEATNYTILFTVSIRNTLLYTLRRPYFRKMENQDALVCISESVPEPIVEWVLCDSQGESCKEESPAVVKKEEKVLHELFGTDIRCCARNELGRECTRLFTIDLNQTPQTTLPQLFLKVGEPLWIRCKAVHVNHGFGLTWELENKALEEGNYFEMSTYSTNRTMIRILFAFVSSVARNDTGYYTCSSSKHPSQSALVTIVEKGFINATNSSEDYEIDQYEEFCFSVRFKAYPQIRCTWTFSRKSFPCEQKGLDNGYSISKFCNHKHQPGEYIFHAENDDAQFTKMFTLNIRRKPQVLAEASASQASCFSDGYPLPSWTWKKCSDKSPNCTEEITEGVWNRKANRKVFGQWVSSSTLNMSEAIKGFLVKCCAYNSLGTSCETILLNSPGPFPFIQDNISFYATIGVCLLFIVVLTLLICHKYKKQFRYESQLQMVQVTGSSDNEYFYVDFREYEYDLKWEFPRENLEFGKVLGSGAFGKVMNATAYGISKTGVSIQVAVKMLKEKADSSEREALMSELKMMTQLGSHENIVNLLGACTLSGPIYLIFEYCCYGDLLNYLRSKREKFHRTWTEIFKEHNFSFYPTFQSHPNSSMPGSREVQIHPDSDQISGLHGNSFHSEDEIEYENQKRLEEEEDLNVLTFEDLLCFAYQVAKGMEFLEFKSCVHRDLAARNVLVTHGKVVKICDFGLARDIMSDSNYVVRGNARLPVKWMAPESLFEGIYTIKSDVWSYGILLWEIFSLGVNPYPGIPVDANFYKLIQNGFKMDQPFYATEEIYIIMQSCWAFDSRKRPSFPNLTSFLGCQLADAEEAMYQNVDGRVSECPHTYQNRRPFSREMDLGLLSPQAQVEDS
The target in series [16] is T1, Aurora kinase B. Briefly: Inhibition of Aurora B assessed as loss of phospho histone H3 in human HCT cells. Format: cell-based.
Series [17] has as its target Serine/threonine-protein kinase Chk1 (Homo sapiens, UniProt O14757). Nature of the series: Inhibition of Chk1.
A short description of series [18]: Oral bioavailability in Sprague-Dawley rat 5 mg/kg. Format: ADME, organism-based. The note with it: in vivo. In short, it runs like this:
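Male Sprague-Dawley rats, three per route. Oral dose 5 mg/kg as a solution in 80% PEG; iv dose 1 mg/kg, also as an 80% PEG solution. PK parameters calculated from averaged serum levels (N = 3).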

For series [19], the system named is Mus musculus. Nature of the series: Toxicity in athymic mouse xenografted with human HCT116 cells assessed as bone marrow depletion at 10 mg/kg, po qd. Type of series: organism-based, HCT-116. More on the design: dose 10 mg/kg, route oral. The settings on record: in vivo. In short, it runs like this: (§3)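 Female athymic nude mice, 5 × 10^6 HCT-116 cells injected subcutaneously in the right flank. At a mean tumor volume of ~150 mm3, mice were randomized to groups (N = 10). Oral QD dosing at 0, 1, 2.5, 5 or 10 mg/kg as a suspension in 20% HP-β-cyclodextrin (100 µL). Three mice per group were taken for PD after 2 days; the rest were dosed for 21 days. Body weight was followed, with euthanasia at 20% weight loss.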

The subject of series [20] is Mus musculus. Briefly: Toxicity in athymic mouse xenografted with human HCT116 cells assessed as loss of body weight at 10 mg/kg, po qd. The note with it: in vivo. Also noted: dose 10 mg/kg, route oral. Type of series: organism-based, HCT-116. In outline: as §3
In series [21] the target is Proto-oncogene tyrosine-protein kinase Src (Homo sapiens, UniProt P12931). Briefly: Inhibition of Src.
Proto-oncogene tyrosine-protein kinase Src, sequence (P12931 2-536 limits assumed): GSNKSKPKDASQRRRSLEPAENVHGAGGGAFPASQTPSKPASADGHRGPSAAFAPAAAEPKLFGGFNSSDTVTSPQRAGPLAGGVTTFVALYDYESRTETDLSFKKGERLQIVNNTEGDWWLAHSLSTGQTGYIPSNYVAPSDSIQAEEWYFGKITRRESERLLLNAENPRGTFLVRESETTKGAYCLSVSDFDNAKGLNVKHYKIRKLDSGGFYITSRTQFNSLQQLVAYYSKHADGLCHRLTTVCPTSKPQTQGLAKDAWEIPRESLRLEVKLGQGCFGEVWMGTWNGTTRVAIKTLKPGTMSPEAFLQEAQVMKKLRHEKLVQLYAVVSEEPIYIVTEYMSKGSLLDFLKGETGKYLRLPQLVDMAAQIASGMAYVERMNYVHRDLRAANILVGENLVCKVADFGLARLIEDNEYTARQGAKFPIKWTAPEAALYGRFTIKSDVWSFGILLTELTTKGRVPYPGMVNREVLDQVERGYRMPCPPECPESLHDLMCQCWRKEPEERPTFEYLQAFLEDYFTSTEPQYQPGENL
The subject of series [22] is Mus musculus. Nature of the series: Toxicity in athymic mouse xenografted with human HCT116 cells assessed as gastrointestinal hypocellularity at 10 mg/kg, po qd. The note with it: in vivo.
For the next series, the system named is HCT-116. Nature of the series: Antiproliferative activity against human HCT116 cells.

T1 sequence (Q96GD4 whole entry): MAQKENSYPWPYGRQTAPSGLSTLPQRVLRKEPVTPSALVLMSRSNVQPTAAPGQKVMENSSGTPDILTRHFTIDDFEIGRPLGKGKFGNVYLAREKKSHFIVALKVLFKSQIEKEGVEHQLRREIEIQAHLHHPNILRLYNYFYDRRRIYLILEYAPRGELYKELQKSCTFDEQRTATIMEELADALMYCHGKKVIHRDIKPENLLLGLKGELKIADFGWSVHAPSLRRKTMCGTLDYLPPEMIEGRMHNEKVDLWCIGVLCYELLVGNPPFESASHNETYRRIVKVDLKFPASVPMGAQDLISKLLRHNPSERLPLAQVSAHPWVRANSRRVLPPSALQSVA
Serine/threonine-protein kinase Chk1, sequence (O14757 whole entry): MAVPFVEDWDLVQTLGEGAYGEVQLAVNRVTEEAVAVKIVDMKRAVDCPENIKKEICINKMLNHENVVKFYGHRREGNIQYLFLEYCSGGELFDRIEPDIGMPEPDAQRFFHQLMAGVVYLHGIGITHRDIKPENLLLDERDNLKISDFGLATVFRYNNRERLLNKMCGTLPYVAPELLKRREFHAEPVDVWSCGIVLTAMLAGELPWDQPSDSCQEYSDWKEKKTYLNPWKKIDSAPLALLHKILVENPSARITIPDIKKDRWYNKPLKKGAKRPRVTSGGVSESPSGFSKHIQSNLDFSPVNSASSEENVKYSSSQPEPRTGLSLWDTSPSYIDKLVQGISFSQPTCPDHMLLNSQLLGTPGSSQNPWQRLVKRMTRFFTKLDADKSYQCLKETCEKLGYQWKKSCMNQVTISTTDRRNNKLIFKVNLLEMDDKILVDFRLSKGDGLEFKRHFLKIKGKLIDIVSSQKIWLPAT

For orientation: Cmax means the maximum level reached in the sampled fluid or tissue. One may read the AUC(0-t) as exposure summed from dosing to a finite time, without extrapolation to infinity. Low readings indicate less exposure, high ones more exposure. A word on the IC50: it is the point on the concentration scale where inhibition reaches its midpoint. `Cc1cc(-c2nc3cc4c(cc3[nH]2)NC(=O)C4(C)C)n[nH]1` yielded a peak concentration (Cmax) in series [1] of 0.88 µM. Besides, in series [2], the AUC(0-t) is 1.5 µM·h. For the same compound, the results for the IC50 on Aurora kinase B [3] and at Aurora kinase A [4] were 150 nM and 180 nM, respectively.
Turning to `Cc1[nH]nc2c1CCCC1c3ccccc3NC21` (stereo not given), the IC50 amounted to 2600 nM in the series with HT-29, 670 nM with MCF7, 22 nM against Aurora kinase B [3] and 42 nM against Aurora kinase A [4].
The matching figures for `Cc1[nH]nc2c1Cc1c-2[nH]c2ccccc12`: greater than 20000 nM, greater than 20000 nM, 880 nM and 870 nM.
`CCN1C(=O)C(C)(C)c2cc3nc(-c4cc(C)[nH]n4)[nH]c3cc21` had a Cmax in series [1] of 51 µM. Also, in [2], the AUC(0-t) is 180 µM·h. The IC50 against Aurora kinase B [3] came out at 130 nM; against Aurora kinase A [4] it was 69 nM.
Take `Cc1cc(-c2cc3ccccc3[nH]2)n[nH]1`: the IC50 at Aurora kinase B [3] was determined as 510 nM; against Aurora kinase A [4] it was 1100 nM.
In turn, `c1ccc2c3c([nH]c2c1)-c1n[nH]cc1CC3` had an IC50 at Aurora kinase A [4] of 300 nM.
Consider `Cc1[nH]nc2c1CCCc1c-2[nH]c2cc3c(cc12)C(C)(C)C(=O)N3`, for which the IC50 with HT-29 is 2600 nM; in the series with MCF7, 1500 nM; against Aurora kinase B [3] it was 86 nM; against Aurora kinase A [4], 72 nM.
As for `Cc1[nH]nc2c1CCCc1c-2[nH]c2cc3c(cc12)NC(=O)C3(C)C`, the IC50 worked out at 30 nM in the series on HT-29, 100 nM in the series on MCF7 and 2 nM against Aurora kinase A [4].
Regarding `Cc1[nH]nc2c1CCc1c-2[nH]c2ccccc12`, the IC50 is greater than 20000 nM in the series on HT-29, 4500 nM in the series on MCF7, 220 nM on Aurora kinase B [3] and 51 nM at Aurora kinase A [4].
The compound `CCOC(=O)c1[nH]nc2c1CCc1c-2[nH]c2ccccc12` showed an IC50 against Aurora kinase A [4] of 5700 nM.
As usually defined, the clearance is a measure of how efficiently the substance is removed, as volume per time. A lower clearance goes with a low capacity for elimination. The bioavailability is the share of a dose that reaches the circulation, judged against a reference dose that is usually intravenous. `CCN1C(=O)C(C)(C)c2cc3[nH]c4c(c3cc21)CCCc1c-4n[nH]c1C` gave a F in the series with Mus musculus [5] of 178%. The IC50 on Aurora kinase A [6] is 160 nM; at Aurora kinase B [8], 100 nM; in series [10], 15000 nM; in [11], 7700 nM; in series [12], 12 nM; in series [15], 2 nM. The IC50 was found to be 310 nM on Aurora kinase B [16], 85 nM in series [17], 5 nM against Aurora kinase B [3] and 250 nM in series [21]. Moreover, the clearance in series [7] turned out to be 34 mL/min/kg; in [13], 22 mL/min/kg; in series [14], 25 mL/min/kg. Moreover, the bioavailability in series [9] came to 56%; in series [18], 97%. Also, the Activity entry in the series on Mus musculus [19], with Mus musculus [20] and with Mus musculus [22] was “Toxic” in each case.
The compound `c1ccc2c3c([nH]c2c1)-c1n[nH]c(C2CC2)c1CC3` gave an IC50 at Aurora kinase A [4] of 110 nM.
On to `Cc1cc(Nc2cc(N3CCN(C)CC3)nc(Sc3ccc(NC(=O)C4CC4)cc3)n2)n[nH]1` [TOZASERTIB], for which the IC50 in the series with HT-29 stood at 150 nM; in the series with MCF7, 48 nM; with HCT-116 it was 53 nM.
Turning to `OCc1[nH]nc2c1CCc1c-2[nH]c2ccccc12`, the midpoint of inhibition on Aurora kinase A [4], the IC50, lay at 340 nM.
